In brackets after ≈: the same amount, converted by molar mass.
Experiments:
[1] = biological target: T1, Calcitonin gene-related peptide type 1 receptor (Homo sapiens, UniProt O60894+Q16602); experiment: Displacement of [125I]CGRP from human CGRP receptor in human SK-N-MC cells measured after 2 hrs by scintillation counting analysis; type: cell-based
[2] = biological target: Cytochrome P450 3A4 (Homo sapiens, UniProt P08684); experiment: Time dependent inhibition of CYP3A4 (unknown origin) measured after 30 mins; type: ADME
[3] = Microsomal stability in rat microsomes assessed as parent compound remaining at […] measured after 10 mins; type: ADME, Microsome; conditions: read-out: Stabilty
[4] = Microsomal stability in human liver microsomes assessed as parent compound remaining at […] measured after 10 mins; type: ADME; conditions: read-out: Stabilty
[5] = Microsomal stability in monkey microsomes assessed as parent compound remaining at […] measured after 10 mins; type: ADME, Macaca mulatta, Liver, Microsome; conditions: rhesus monkey, read-out: Stabilty
[6] = Total plasma concentration in human CGRPalpha-induced migraine marmoset model at 3 mg/kg, sc measured after 15 to 105 mins; type: ADME, organism-based, Callithrix jacchus; conditions: in vivo, time 15-105 min
Method in brief: (§1)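 In anesthetized marmosets given the antagonist sc at 0 min and iv hαCGRP (10 µg/kg) at −30, +15, +60 and +105 min, total plasma levels were taken at the 15, 60 and 105 min postdose test times.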

[7] = Fraction unbound in plasma of human CGRPalpha-induced migraine marmoset model at 7 mg/kg, sc measured after 15 to 105 mins; type: ADME, organism-based, Callithrix jacchus; conditions: time 15-105 min
[8] = biological target: T1, Calcitonin gene-related peptide type 1 receptor; experiment: Antagonist activity against human CGRP receptor in human SK-N-MC cells assessed as inhibition of CGRP-stimulated cAMP production; type: functional, cell-based
[9] = Oral bioavailability in rat at 10 mg/kg; type: ADME, organism-based; conditions: in vivo
Method in brief: (§2)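 Rats received a single 10 mg/kg oral dose in 80% PEG400/10% DMAC/10% Tween 80.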

[10] = Cmax in Cynomolgus monkey at 10 mg/kg, po; type: ADME, organism-based, Macaca fascicularis; design: route oral, dose 10 mg/kg; conditions: in vivo
[11] = system: Callithrix jacchus; experiment: Antimigraine activity in human CGRPalpha-induced migraine marmoset model assessed as reduction in facial blood flow at 7 mg/kg, sc administered 30 mins after CGRPalpha stimulation measured after 105 mins by laser doppler method relative to control; type: functional; design: scale not given: the % may be the effect or the level left; conditions: 1.75 h
Method in brief: (§3)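 Marmosets were anesthetized. Facial blood flow was raised by iv hαCGRP (10 µg/kg) given at −30, +15, +60 and +105 min relative to sc antagonist dosing at 0 min. Blood flow was read by laser Doppler flowmetry. Inhibition of the CGRP-induced increase was expressed against the predose vehicle control response at −30 min.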

[12] = Solubility in phosphate buffer at pH 7 using amorphous form of sample; type: physicochemical
Method in brief: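 Solubility of the amorphous solid was measured in 50 mM phosphate buffer, pH 7.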

[13] = Permeability form basolateral to apical side in human Caco2 cells; type: ADME, cell-based; conditions: Caco-2, read-out: permeability
[14] = Cmax in rat at 10 mg/kg, po; type: ADME, organism-based; design: route oral, dose 10 mg/kg; conditions: in vivo; method in brief: as §2
[15] = system: Callithrix jacchus; experiment: Antimigraine activity in human CGRPalpha-induced migraine marmoset model assessed as reduction in facial blood flow at 7 mg/kg, sc administered 30 mins after CGRPalpha stimulation measured after 60 mins by laser doppler method relative to control; type: functional; design: scale not given: the % may be the effect or the level left; conditions: 1 h; method in brief: as §3
[16] = Total plasma concentration in human CGRPalpha-induced migraine marmoset model at 7 mg/kg, sc measured after 15 to 105 mins; type: ADME, organism-based, Callithrix jacchus; conditions: in vivo, time 15-105 min; method in brief: as §1
[17] = Permeability of compound at pH 7.4 by PAMPA assay; type: ADME; conditions: read-out: permeability
[18] = system: Callithrix jacchus; experiment: Antimigraine activity in human CGRPalpha-induced migraine marmoset model assessed as reduction in facial blood flow at 7 mg/kg, sc administered 30 mins after CGRPalpha stimulation measured after 15 mins by laser doppler method relative to control; type: functional; design: scale not given: the % may be the effect or the level left; conditions: 0.25 h; method in brief: as §3
[19] = Permeability form apical to basolateral side in human Caco2 cells; type: ADME, cell-based; conditions: Caco-2, read-out: permeability
[20] = system: Callithrix jacchus; experiment: Antimigraine activity in human CGRPalpha-induced migraine marmoset model assessed as reduction in facial blood flow at 3 mg/kg, sc administered 30 mins after CGRPalpha stimulation measured after 15 to 105 mins by laser doppler method relative to control; type: functional; design: scale not given: the % may be the effect or the level left; conditions: time 15-105 min; method in brief: as §3
[21] = Permeability of compound at pH 5.5 by PAMPA assay; type: ADME; conditions: read-out: permeability
[22] = system: Callithrix jacchus; experiment: Antimigraine activity in human CGRPalpha-induced migraine marmoset model assessed as reduction in facial blood flow at 7 mg/kg, sc administered 30 mins after CGRPalpha stimulation measured after 15 to 105 mins by laser doppler method relative to control; type: functional; design: scale not given: the % may be the effect or the level left; conditions: time 15-105 min; method in brief: as §3

Sequence of Cytochrome P450 3A4 (P08684 whole entry): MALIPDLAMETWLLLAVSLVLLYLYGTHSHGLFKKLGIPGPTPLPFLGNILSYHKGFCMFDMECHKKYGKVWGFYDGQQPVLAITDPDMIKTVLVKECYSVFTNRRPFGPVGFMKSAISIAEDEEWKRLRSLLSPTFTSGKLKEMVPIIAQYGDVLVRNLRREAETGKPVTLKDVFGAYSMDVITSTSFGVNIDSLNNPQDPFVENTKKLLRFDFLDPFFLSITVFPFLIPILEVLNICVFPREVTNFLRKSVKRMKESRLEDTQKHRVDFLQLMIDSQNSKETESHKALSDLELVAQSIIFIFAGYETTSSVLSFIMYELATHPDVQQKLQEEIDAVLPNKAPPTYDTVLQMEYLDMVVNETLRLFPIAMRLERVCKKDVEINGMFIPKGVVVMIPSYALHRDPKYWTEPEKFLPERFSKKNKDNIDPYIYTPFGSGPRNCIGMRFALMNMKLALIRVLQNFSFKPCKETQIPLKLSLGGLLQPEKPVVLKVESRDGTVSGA
T1 sequence (Q16602 whole entry, one chain of several): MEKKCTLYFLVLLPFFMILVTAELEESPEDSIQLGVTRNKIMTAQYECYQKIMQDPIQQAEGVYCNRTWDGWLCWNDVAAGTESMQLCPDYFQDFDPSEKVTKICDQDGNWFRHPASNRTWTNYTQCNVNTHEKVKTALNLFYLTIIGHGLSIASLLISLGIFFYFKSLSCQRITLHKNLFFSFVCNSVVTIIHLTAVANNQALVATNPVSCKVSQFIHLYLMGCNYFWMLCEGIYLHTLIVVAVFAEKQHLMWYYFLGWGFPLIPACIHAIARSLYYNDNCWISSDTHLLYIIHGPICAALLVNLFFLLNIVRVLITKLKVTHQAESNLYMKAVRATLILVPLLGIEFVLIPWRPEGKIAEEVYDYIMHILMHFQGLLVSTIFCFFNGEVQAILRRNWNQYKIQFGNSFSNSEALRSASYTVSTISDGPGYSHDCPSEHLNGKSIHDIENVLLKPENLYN

Ki [1] [nM] | remaining at 10 min [3] [%] | remaining at 10 min [4] [%] | remaining at 10 min [5] [%] | Cmax [14] [nM] | Compound | other results
0.046 | – | – | – | – | O=C(C[C@@H]1Cc2cc(Cl)c3[nH]ncc3c2CN(CC(F)(F)F)C1=O)N1CCC(N2CCc3ccccc3NC2=O)CC1 | IC50 [2]: 100 nM
0.17 | 7 | 26 | 24 | – | O=C(C[C@@H]1Cc2cc(Cl)c3[nH]cnc3c2CN(CC(F)(F)F)C1=O)N1CCC(N2CCc3ccccc3NC2=O)CC1 | –
0.015 | 35 | 36 | 75 | 96 | Cn1c(=O)[nH]c2c(Cl)cc3c(c21)CN(CC(F)(F)F)C(=O)[C@H](CC(=O)N1CCC(N2CCc4ccccc4NC2=O)CC1)C3 | concentration [6]: 40 nM; fraction unbound [7]: 0.023; IC50 [8]: 0.06 nM; IC50 [2]: 8100 nM; bioavailability [9]: 1%; Cmax [10]: 35 nM; Activity [11]: 85%; solubility [12]: < 1 µg/mL; Papp B→A [13]: 19.6 ×10⁻⁶ cm/s; Activity [15]: 87%; concentration [16]: 170 nM; Papp [17]: 19.2 ×10⁻⁶ cm/s; Activity [18]: 57%; Papp A→B [19]: < 1.5 ×10⁻⁶ cm/s; Activity [20]: 79%
0.019 | 41 | 60 | 71 | 3 | O=C(C[C@@H]1Cc2cc(Cl)c3[nH]c(=O)[nH]c3c2CN(CC(F)(F)F)C1=O)N1CCC(N2CCc3ccccc3NC2=O)CC1 | –
0.13 | 82 | 91 | 28 | 4 | O=C(C[C@@H]1Cc2cc(Cl)c3c(c2CN(CC(F)(F)F)C1=O)C(F)(F)C(=O)N3)N1CCC(n2c(=O)[nH]c3ncccc32)CC1 | fraction unbound [7]: 0.054; IC50 [2]: > 40000 nM; Activity [11]: 56%; solubility [12]: 15 µg/mL (≈ 23.9 µM); Papp B→A [13]: 25.7 ×10⁻⁶ cm/s; Activity [15]: 48%; Papp [21]: 9.9 ×10⁻⁶ cm/s; concentration [16]: 140 nM; Papp [17]: 8.7 ×10⁻⁶ cm/s; Activity [18]: 47%; Papp A→B [19]: < 1.5 ×10⁻⁶ cm/s
0.44 | 90 | 62 | 64 | – | O=C(C[C@@H]1Cc2cc(Cl)c3[nH]nnc3c2CN(CC(F)(F)F)C1=O)N1CCC(n2c(=O)[nH]c3ncccc32)CC1 | –
0.02 | 54 | 58 | 87 | 270 | O=C(C[C@@H]1Cc2cc(Cl)c3[nH]c(=O)n(CC(F)(F)F)c3c2CN(CC(F)(F)F)C1=O)N1CCC(N2CCc3ccccc3NC2=O)CC1 | fraction unbound [7]: 0.009; IC50 [8]: 0.12 nM; IC50 [2]: 8400 nM; Cmax [10]: 87 nM; Activity [11]: 84%; solubility [12]: < 1 µg/mL; Papp B→A [13]: 2.4 ×10⁻⁶ cm/s; Activity [15]: 65%; Papp [21]: 51.3 ×10⁻⁶ cm/s; concentration [16]: 80 nM; Activity [18]: 26%; Papp A→B [19]: < 1.5 ×10⁻⁶ cm/s
0.014 | 22 | 44 | 59 | 230 | CCn1c(=O)[nH]c2c(Cl)cc3c(c21)CN(CC(F)(F)F)C(=O)[C@H](CC(=O)N1CCC(N2CCc4ccccc4NC2=O)CC1)C3 | IC50 [8]: 0.09 nM; Cmax [10]: 230 nM; Activity [22]: 67%
0.06 | 40 | 40 | 7 | – | N#Cc1c[nH]c2c(Cl)cc3c(c12)CN(CC(F)(F)F)C(=O)[C@H](CC(=O)N1CCC(n2c(=O)[nH]c4ncccc42)CC1)C3 | –
0.12 | 64 | 49 | 63 | 36 | O=C(C[C@@H]1Cc2cc(Cl)c3[nH]c(=O)oc3c2CN(CC(F)(F)F)C1=O)N1CCC(n2c(=O)[nH]c3ncccc32)CC1 | –
0.069 | 35 | 22 | 8.1 | 480 | O=C(C[C@@H]1Cc2cc(Cl)c3c(c2CN(CC(F)(F)F)C1=O)C(F)(F)C(=O)N3)N1CCC(N2CCc3ccccc3NC2=O)CC1 | –
0.043 | 56 | 73 | 100 | 11 | Cn1c(=O)[nH]c2c(Cl)cc3c(c21)CN(CC(F)(F)F)C(=O)[C@H](CC(=O)N1CCC(N2CCc4ncccc4NC2=O)CC1)C3 | –
0.85 | 0.8 | 0.9 | 1.6 | – | O=C(C[C@@H]1Cc2cc(Cl)c3[nH]ccc3c2CN(CC(F)(F)F)C1=O)N1CCC(N2CCc3ccccc3NC2=O)CC1 | –
0.06 | 11 | 38 | 26 | – | N#Cc1c[nH]c2c(Cl)cc3c(c12)CN(CC(F)(F)F)C(=O)[C@H](CC(=O)N1CCC(N2CCc4ccccc4NC2=O)CC1)C3 | –
0.026 | 90 | 90 | 41 | 3 | O=C(C[C@@H]1Cc2cc(Cl)c3[nH]c(=O)n(CC(F)(F)F)c3c2CN(CC(F)(F)F)C1=O)N1CCC(n2c(=O)[nH]c3ncccc32)CC1 | solubility [12]: < 1 µg/mL; Papp B→A [13]: 16.5 ×10⁻⁶ cm/s; Papp [21]: 2.8 ×10⁻⁶ cm/s; Papp [17]: 2.3 ×10⁻⁶ cm/s; Papp A→B [19]: < 1.5 ×10⁻⁶ cm/s
0.4 | 80 | 80 | 70 | – | NC(=O)c1c[nH]c2c(Cl)cc3c(c12)CN(CC(F)(F)F)C(=O)[C@H](CC(=O)N1CCC(n2c(=O)[nH]c4ncccc42)CC1)C3 | –
